Columns and labels:
[1] = molecular target: T1, Glucagon receptor (Homo sapiens, UniProt P47871); assay: Displacement of [125I]-glucagon from human glucagon receptor expressed in CHO cells after 4 to 12 hrs by scintillation proximity assay; format: cell-based
Outline: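 Scintillation proximity assay on membranes from CHO cells expressing hGCGR, measuring inhibition of ¹²⁵I-labelled glucagon binding. IC50 reported as the average rounded to two significant figures, with standard error of the mean when more than one measurement was made.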

[2] = molecular target: T1, Glucagon receptor; assay: Antagonist activity at human glucagon receptor expressed in CHO cells assessed as inhibition of forskolin/glucagon-induced cAMP production preincubated for 30 mins before glucagon challenge measured after 30 mins using [125I]-cAMP by liquid scintillation counting; format: functional, cell-based
Outline: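 Glucagon-induced cAMP production measured in CHO cells transfected with hGCGR. IC50 reported as the average rounded to two significant figures, with SEM when measured more than once.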

[3] = Clearance in rat; format: ADME, organism-based; details: in vivo
Outline: (§1)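 Rat PK with dosing at 1 mg/kg IV and 2 mg/kg PO, vehicle DMSO/water/PEG400 15:35:55. Parameters were plasma clearance, Vd, t1/2, dose-normalised PO AUC and Cmax, and %F.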

[4] = Oral bioavailability in rat; format: ADME, organism-based; details: in vivo; outline: as §1
[5] = Plasma clearance in rat at 1 mg/kg, iv and 2 mg/kg, po; format: ADME, organism-based; outline: as §1
[6] = Volume of distribution in rat at 1 mg/kg, iv and 2 mg/kg, po; format: ADME, organism-based; details: in vivo; outline: as §1
[7] = Half life in rat at 1 mg/kg, iv and 2 mg/kg, po; format: ADME, organism-based; details: in vivo; outline: as §1
[8] = system: Rattus norvegicus; assay: Dose normalised AUC in rat at 2 mg/kg, po; format: ADME, organism-based; design: dose 2 mg/kg, route oral; details: in vivo; outline: as §1
[9] = system: Rattus norvegicus; assay: Dose normalised Cmax in rat at 1 mg/kg, iv and 2 mg/kg, po; format: ADME, organism-based; details: in vivo; outline: as §1
[10] = Oral bioavailability in rat at 2 mg/kg; format: ADME, organism-based; details: in vivo; outline: as §1

T1 sequence (P47871 whole entry): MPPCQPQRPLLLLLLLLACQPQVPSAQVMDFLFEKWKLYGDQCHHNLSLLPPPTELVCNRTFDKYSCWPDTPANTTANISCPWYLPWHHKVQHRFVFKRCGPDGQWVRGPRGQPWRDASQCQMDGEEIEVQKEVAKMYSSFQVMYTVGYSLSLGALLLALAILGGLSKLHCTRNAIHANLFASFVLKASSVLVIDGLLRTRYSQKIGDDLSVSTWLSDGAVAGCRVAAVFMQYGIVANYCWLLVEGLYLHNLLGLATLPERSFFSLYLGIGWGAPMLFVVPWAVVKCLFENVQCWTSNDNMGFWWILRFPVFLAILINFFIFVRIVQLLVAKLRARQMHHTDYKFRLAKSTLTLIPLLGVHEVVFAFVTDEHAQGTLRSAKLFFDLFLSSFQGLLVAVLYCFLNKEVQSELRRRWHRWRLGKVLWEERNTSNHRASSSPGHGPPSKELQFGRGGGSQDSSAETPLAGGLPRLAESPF

## CCC[C@H](Cc1ccc(C(=O)NCCC(=O)O)cc1)C(=O)c1cc2cc(Cl)ccc2n1-c1cccc(C(F)(F)F)n1
[1]
  IC50: 0.45 µM

## CCCC(Cc1ccc(C(=O)NCCC(=O)O)cc1)C(=O)c1cc2cc(Cl)ccc2n1-c1ccc(Cl)cc1 (single isomer, unassigned)
[1]
  IC50: 0.032 µM
[2]
  IC50: 0.1 µM

## CCCCC[C@@H](Cc1ccc(C(=O)NCCC(=O)O)cc1)C(=O)c1cc2cc(OC(F)(F)F)ccc2n1-c1cccc(C(F)(F)F)c1
[1]
  IC50: 0.0057 µM
[2]
  IC50: 0.017 µM

## CCCC(Cc1ccc(C(=O)NCCC(=O)O)cc1)C(=O)c1cc2cc(Cl)ccc2n1-c1ccc(C(C)(C)C)cc1 (single isomer, unassigned)
[1]
  IC50: 0.052 µM
[3]
  clearance: 4.7 mL/min/kg
[4]
  bioavailability: 38%
[2]
  IC50: 0.052 µM

## CCCC(Cc1ccc(C(=O)NCCC(=O)O)cc1)C(=O)c1cc2cc(Cl)ccc2n1-c1cccc(OC(F)(F)F)c1 (single isomer, unassigned)
[1]
  IC50: 0.024 µM
[2]
  IC50: 0.035 µM

## CCCC(Cc1ccc(C(=O)NCCC(=O)O)cc1)C(=O)c1cc2cc(Cl)ccc2n1-c1ccc2cc(OC)ccc2c1 (single isomer, unassigned)
[1]
  IC50: 0.034 µM
[2]
  IC50: 0.095 µM

## O=C(Nc1nnn[nH]1)c1ccc(Cn2c(C(=O)c3ccc(OC(F)(F)F)cc3)cc3ccc(C(F)(F)F)cc32)cc1
[1]
  IC50: 0.051 µM
[3]
  clearance: 10 mL/min/kg
[4]
  bioavailability: 40%

## CCCCC[C@@H](Cc1ccc(C(=O)NCCC(=O)O)cc1)C(=O)c1cc2cc(C)ccc2n1-c1cccc(C(F)(F)F)c1
[1]
  IC50: 0.012 µM
[2]
  IC50: 0.024 µM

## CC(C)CC[C@@H](Cc1ccc(C(=O)NCCC(=O)O)cc1)C(=O)c1cc2cc(Cl)ccc2n1-c1cccc(C(F)(F)F)c1
[1]
  IC50: 0.017 µM
[2]
  IC50: 0.036 µM

## CCCCC[C@@H](Cc1ccc(C(=O)NCCC(=O)O)cc1)C(=O)c1cc2cc(OC)ccc2n1-c1cccc(C(F)(F)F)c1
[1]
  IC50: 0.026 µM
[2]
  IC50: 0.035 µM

## CCCC(Cc1ccc(C(=O)NCCC(=O)O)cc1)C(=O)c1cc2cc(Cl)ccc2n1-c1ccc(OC)c(C(F)(F)F)c1 (single isomer, unassigned)
[1]
  IC50: 0.023 µM
[2]
  IC50: 0.039 µM

## CCC[C@@H](Cc1ccc(C(=O)NCCC(=O)O)cc1)C(=O)c1cc2cc(Cl)ccc2n1-c1cccc(C(F)(F)F)c1
[1]
  IC50: 0.017 µM
[2]
  IC50: 0.055 µM
[5]
  clearance: 14.2 mL/min/kg
[6]
  Vd: 1.5 L/kg
[7]
  half-life: 1.7 h
[8]
  AUC/dose: 0.85 µM·h
[9]
  Cmax/dose: 250 nM
[10]
  bioavailability: 42%

## O=C(O)CCNC(=O)c1ccc(C[C@H](CC2CC2)C(=O)c2cc3cc(Cl)ccc3n2-c2cccc(C(F)(F)F)c2)cc1
[1]
  IC50: 0.037 µM
[2]
  IC50: 0.055 µM

— ChEMBL document CHEMBL1921704, “Discovery of N-aryl-2-acylindole human glucagon receptor antagonists” (Bioorg Med Chem Lett, 2011)
